# Compound activity: PubChem BioAssay, several laboratories
# The list is not random: actives were taken first. Their share in the collection is about 2.4%.
# HMGR II inh – blocks class II HMG-CoA reductase of Enterococcus faecalis; hit rate 0.41% among 190,000; purified E. faecalis HMGR, NADPH absorbance 340 nm kinetic; inhibition, % at 10 µM;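 active means inhibition above a set limit, the median over all tested compounds plus 3 SD, cut at about 9.5% in these data; inconclusive means no clear call, values can overlap the other calls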;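 further: enzyme runs in reverse so mevalonate oxidation gives rising NADPH absorbance; 0% = complete reaction with DMSO and 100% = background rate lacking mevalonate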
# Tb hexokinase – T. brucei hexokinase 1 inhibition; recombinant TbHK1, G6PDH-coupled NADH A340; inhibition, % at 10 µM; hit rate 0.11% among 220,000; AID 1430;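 active means inhibition of 50% or more in the single-dose primary screen; inactive means inhibition below 50%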
# EP2 modulator – modulates human prostaglandin E2 receptor EP2 signaling; AID 940; P43116; EP2-expressing cells, cAMP HTRF FRET, PGE2 co-stimulation; hit rate 0.83% among 260,000; induction, % at 25 µM;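 active means compounds whose cAMP rise, as percent of the full-agonist control response, exceeds 60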;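 further: rat C6 glioma line stably carrying human EP2 under a CMV promoter; the protocol text gives 20 µM as final concentration; 100% = response of wells given 1 µM PGE2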
# Target sequence (P43116 whole entry, looked up): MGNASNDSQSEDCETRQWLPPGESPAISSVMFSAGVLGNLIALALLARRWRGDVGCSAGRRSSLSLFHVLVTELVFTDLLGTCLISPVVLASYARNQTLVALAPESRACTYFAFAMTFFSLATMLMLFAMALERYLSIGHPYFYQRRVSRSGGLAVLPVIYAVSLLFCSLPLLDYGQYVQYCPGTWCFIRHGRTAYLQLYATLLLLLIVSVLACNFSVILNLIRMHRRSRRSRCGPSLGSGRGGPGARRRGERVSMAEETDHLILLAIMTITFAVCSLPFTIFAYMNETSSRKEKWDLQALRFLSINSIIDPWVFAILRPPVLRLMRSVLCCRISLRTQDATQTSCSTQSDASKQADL
# bCat nuc transl – beta-catenin nuclear translocation modulation; HeLa beta-catenin nuclear translocation, immunofluorescence imaging; nuclear translocation activity, % at 5 µM; hit rate 0.3% among 190,000; AID 1665;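 active means nuclear translocation activity above 50% at 5 µM, with a well cell count of 50 or more; inconclusive means wells under 50 cells across six images, flagged as toxic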;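 further: per-cell ratio of nuclear to cytoplasmic median beta-catenin stain intensity; plate controls were DMSO negative control for no effect and GSK-3 inhibitor IX positive control for full effect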
#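 Signal – beta-catenin immunofluorescence imaging with DAPI · Test system – human HeLa cell line · Dosing – 5 µM primary single dose, 0.1% DMSO, 0.02–20 µM confirmation series · Measure – % activation, nuclear-to-cytoplasmic median beta-catenin signal ratio per cell · Incubation – 24 h compound exposure at 37°C, 5% CO2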
# EP2 antag – inhibitors of human EP2 prostaglandin E2 receptor. P43116. C6 glioma cells expressing human EP2, cAMP TR-FRET; cells stimulated with saturating PGE2. inhibition, % at 25 µM. hit rate 0.52% among 260,000;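 active means percent inhibition above 40 after rounding to a whole number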;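 further: rat C6 glioma host cells with rolipram phosphodiesterase inhibitor present; the protocol text gives 20 µM as final concentration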
# MT stabilizer – stabilizes microtubules in HeLa cells; hit rate 0.83% among 200,000; % tubulin-high responders, % at 10 µM; AID 2205; HeLa tubulin immunostaining HCS, 24 h; share of cells brighter than vehicle mean+2SD;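 active means plate Z-score above 3 for both tubulin-high and condensed-nucleus cell shares, with cell loss under 80%, at 10 µM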;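 further: anti alpha tubulin signal scored within the nucleus-defined area of each cell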
# * = called active by the depositor; u = inconclusive; x = not tested or not shown; ! = a repeat was not active.
SMILES,HMGR II inh,Tb hexokinase,EP2 modulator,bCat nuc transl,EP2 antag,MT stabilizer
Cc1ccc(S(=O)(=O)/N=C2/C=C(Sc3ncn[nH]3)C(=O)c3ccccc32)cc1,-3,35,-70,-1,126*,2
CC(NC(=O)CCCSc1nc(-c2ccco2)cc(C(F)(F)F)n1)c1ccccc1 (stereo not given),x,x,-125,x,42*,x
CCn1c(N)nc2c1c(=O)n(C)c(=O)n2C,-3,1,29,1,9,3
O=C(/C=C/c1ccccc1)NC1CC2CCCC(C1)N2Cc1cccs1 (stereo not given),x,x,-97,x,49*,x
c1ccc2c(c1)C(=Nn1cnnc1)c1ccccc1-2,1,-11,-10,x,28,2
CCCn1c(SCC(=O)Nc2c(C)cccc2CC)nnc1C(C)C,0,5,25,-3,9,5
CC1(c2ccccc2NC(=O)c2cccs2)CC1,x,x,65*,x,10,x
COc1ccc(NC(=O)CSc2nnc(-c3ccncc3)n2C)cc1,2,1,11,x,10,2
COc1ccc(CN(C(=O)c2ccco2)c2ccc(Br)cc2)cc1OC,4,-4,17,-2,3,2
CC1(C)Cc2cccc(C(=O)Nc3ccc(F)cc3F)c2O1,x,-1,82*,4,4,x
C=CCn1c(=NC(=O)c2ccco2)sc2cc(C(=O)OC)ccc21,-12,-20,11,-2,5,2
COc1ccc2c(c1)C=C(CN1CCc3nc(N4CCC(C)CC4)[nH]c(=O)c3C1)CO2,x,x,-20,x,7,x
COC(=O)c1sc2ccccc2c1-n1cccc1C(=O)C(=O)Nc1ccc(OC)cc1,-5,-17,2,x,10,22*
Nc1ncnc2c1nc(Br)n2C1OC2COP(=O)(O)O[C@@H]2C1O (stereo not given in full),x,x,93*,x,2,x
CC1CCCN(c2ccc([N+](=O)[O-])cc2C(=O)c2ccccc2)C1 (stereo not given),-2,12,53,60*,6,6
CC(C)=Cc1oc2ccc([N+](=O)[O-])cc2c1N1CC(C)OC(C)C1 (stereo not given),-2,-8,62*,0,9,4
Cc1cc(=S)c2ccccc2[nH]1,x,-12,10,0,3,x
COc1ccccc1-n1cnc2cc(NCc3cccs3)ccc21,-5,39,-5,162*,18,18*
CCc1ccc(NC(=O)CSc2nc3ccccc3c(=O)n2CCCC(=O)N2CCCC2)cc1,-1,-12,34,x,0,27*
C[C@H]1CC(C)(C)C[C@@](OCCN2CCCCC2)(c2ccccc2)C1,x,x,7,x,53*,x
CC1(C)Cc2c(C#N)c(N3CCN(C(=O)c4ccccc4)CC3)nc(-c3ccco3)c2CS1,-10,-3,19,10,9,4
Cc1ccc(S(=O)(=O)n2[nH]c(=O)cc2N)cc1,0,10,-10,1,-1,2
COc1ccc(-c2n[nH]c(C)c2-c2cscn2)c(O)c1,x,-6,-13,-1,13,x
CCc1ccc(C2c3[nH]c4ccccc4c3CCN2C(=O)CN2CCN(CC)CC2)cc1 (stereo not given),6,-5,-37,1,8,3
COc1ccc(C(=O)N/N=C2\C(=O)c3c(C)cc(C)cc3CC2(C)C)cc1,x,x,-12,x,53*,x
SMILES,HMGR II inh,Tb hexokinase,EP2 modulator,bCat nuc transl,EP2 antag,MT stabilizer
Cc1ccc(Cn2nnc3c(=O)[nH]c(C4CCN(C(=O)C(C)C)CC4)nc32)cc1,x,x,-8,x,10,x
CN(C)CCCN(Cc1cc2cc3c(cc2[nH]c1=O)OCCO3)C(=O)Nc1ccc(F)cc1,x,x,-5,x,9,x
Cc1ccc2[nH]c(=O)c(CN(CCO)C(=S)NCCc3ccccc3)cc2c1,x,x,-70,x,9,x
COC(=O)CSc1nnc(-c2ccc(O)cc2)n1-c1ccc(OC)cc1,x,x,8,x,11,x
COc1cc2c(cc1OC)CN(c1ccc([N+](=O)[O-])cc1Cl)CC2,0,-3,-27,0,5,2
CCOC(=O)c1cc(CC)sc1NC(=O)c1cc([N+](=O)[O-])ccc1N1CCOCC1,-1,-19,13,59*,5,14
COc1ccc(C2CC(=O)C3=C(C2)NC(C)=C(C(=O)OC(C)C)C3c2ccc(C)o2)cc1OC (stereo not given),x,x,-12,x,13,x
CCOc1ccc2[nH]c(=O)c(CN(Cc3ccccc3)C(c3nnnn3C(C)(C)C)C(C)C)cc2c1 (stereo not given),x,x,46,x,10,x
Cc1nc(SC2CC(=O)N(c3ccccc3)C2=O)n[nH]1 (stereo not given),13*,1,17,0,29,3
CCOc1ccc(N2CCc3c(C)nc(SC)nc32)cc1,4,-3,19,125*,8,31*
Cc1ccc(NC(=S)NNC(=S)Nc2ccc(C)cc2C)cc1,0,-8,-50,52*,12,9.8*
O=C(COc1ncnc2ccccc12)Nc1cccc(-c2csnn2)c1,x,x,-32,x,9,x
N#CC1=C2SCC(O)(c3ccccc3)N2C(=O)CC1c1ccccc1 (stereo not given),0,-25,-11,46,16,34*
N#Cc1cn(Cc2ccc(Cl)cc2)c2ccccc12,x,x,67*,x,15,x
COc1cc(/C=C2\SC(=N)N(c3ccc(F)cc3)C2=O)ccc1O,8,-19,-29,2,10,10*
COc1ccc2c(-c3ccccc3)cc(SC(C)C(N)=O)nc2c1 (stereo not given),0,-5,62*,-3,12,2
O=C(Nc1nc2ccc(S(=O)(=O)N3CCCC3)cc2s1)C1CCCCC1,-2,-6,8,3,x,34*
COc1cccc(C(C(=O)NC2CCCCC2)N(Cc2cccs2)C(=O)c2ccco2)c1 (stereo not given),x,x,27,x,8,x
Cc1nn(Cc2ccccc2)c(C)c1CN1CCc2nc(N3CCCCCC3)[nH]c(=O)c2C1,x,x,-47,x,4,x
CC(=O)CSc1nc2cc3c(cc2cc1C#N)OCCO3,11*,-6,-13,-2,18,2
CCC(c1nnnn1C(C)(C)C)N(Cc1ccccc1)Cc1cc2cc(OC)ccc2[nH]c1=O (stereo not given),x,x,68*,x,12,x
COc1ccc(-c2oc3ncnc(NCCN4CCOCC4)c3c2-c2ccc(OC)cc2)cc1,7,-23,x,-2,16,12
O=C(Nc1nc(-c2ccccn2)cs1)c1ncoc1-c1ccc(F)cc1,x,x,-15,x,2,x
CC(C)N(C(=O)c1ccccc1-c1ccccc1)C(C)C,-2,-1,63*,-2,18,1
CCOc1ccc(-n2c(=S)sc3c(=O)[nH]c(SCC(=O)N4CCC(C)CC4)nc32)cc1,-1,-22,62*,-3,-2,2
CCC(=O)Nc1sc2c(c1C#N)CCCCC2,-2,-7,62*,2,13,1
Cc1ccc(N=Nc2c(N)nn(-c3ccccc3)c2N)cc1,-3,-19,-70,2,8,10*
Cc1ccc(C)c(NC(=O)c2cc(-c3ccccc3)nn2-c2ccccc2)c1,-6,2,64*,5,2,1
